Results on 11 compounds are retold here after ChEMBL document CHEMBL3352414, “Structure based inhibitor design targeting glycogen phosphorylase B. Virtual screening, synthesis, biochemical and biological assessment of novel N-acyl-β-d-glucopyranosylamines” (Bioorg Med Chem, 2014).

The structures appear in SMILES notation.

The target in data set [1] is T1, Glycogen phosphorylase, liver form (Homo sapiens, UniProt P06737).
T1 sequence (P06737 whole entry): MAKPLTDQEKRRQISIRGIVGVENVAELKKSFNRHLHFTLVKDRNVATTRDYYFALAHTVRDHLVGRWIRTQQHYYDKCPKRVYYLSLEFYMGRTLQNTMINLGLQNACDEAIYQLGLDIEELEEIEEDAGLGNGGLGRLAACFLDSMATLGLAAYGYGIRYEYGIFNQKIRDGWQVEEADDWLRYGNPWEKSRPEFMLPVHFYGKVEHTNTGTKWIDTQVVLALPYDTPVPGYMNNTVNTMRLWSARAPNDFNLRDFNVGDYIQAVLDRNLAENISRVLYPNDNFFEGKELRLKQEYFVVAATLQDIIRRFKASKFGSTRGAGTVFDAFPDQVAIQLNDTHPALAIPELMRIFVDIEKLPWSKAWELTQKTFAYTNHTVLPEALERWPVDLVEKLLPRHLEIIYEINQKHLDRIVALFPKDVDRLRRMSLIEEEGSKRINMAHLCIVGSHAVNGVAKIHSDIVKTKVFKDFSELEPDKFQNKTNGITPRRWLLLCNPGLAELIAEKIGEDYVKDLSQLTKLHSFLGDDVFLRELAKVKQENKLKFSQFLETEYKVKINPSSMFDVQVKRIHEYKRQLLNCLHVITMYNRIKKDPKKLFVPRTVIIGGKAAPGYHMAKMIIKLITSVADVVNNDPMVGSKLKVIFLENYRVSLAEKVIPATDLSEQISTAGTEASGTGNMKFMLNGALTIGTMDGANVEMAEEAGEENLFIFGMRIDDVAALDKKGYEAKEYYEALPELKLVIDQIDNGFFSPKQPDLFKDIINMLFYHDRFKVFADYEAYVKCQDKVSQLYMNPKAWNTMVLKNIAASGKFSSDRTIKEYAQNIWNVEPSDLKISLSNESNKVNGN
Kind of data set: Inhibition of glycogen phosphorylase a (unknown origin).

The target in data set [2] is T2, Glycogen phosphorylase, muscle form (Homo sapiens, UniProt P11217).
T2 sequence (P11217 whole entry): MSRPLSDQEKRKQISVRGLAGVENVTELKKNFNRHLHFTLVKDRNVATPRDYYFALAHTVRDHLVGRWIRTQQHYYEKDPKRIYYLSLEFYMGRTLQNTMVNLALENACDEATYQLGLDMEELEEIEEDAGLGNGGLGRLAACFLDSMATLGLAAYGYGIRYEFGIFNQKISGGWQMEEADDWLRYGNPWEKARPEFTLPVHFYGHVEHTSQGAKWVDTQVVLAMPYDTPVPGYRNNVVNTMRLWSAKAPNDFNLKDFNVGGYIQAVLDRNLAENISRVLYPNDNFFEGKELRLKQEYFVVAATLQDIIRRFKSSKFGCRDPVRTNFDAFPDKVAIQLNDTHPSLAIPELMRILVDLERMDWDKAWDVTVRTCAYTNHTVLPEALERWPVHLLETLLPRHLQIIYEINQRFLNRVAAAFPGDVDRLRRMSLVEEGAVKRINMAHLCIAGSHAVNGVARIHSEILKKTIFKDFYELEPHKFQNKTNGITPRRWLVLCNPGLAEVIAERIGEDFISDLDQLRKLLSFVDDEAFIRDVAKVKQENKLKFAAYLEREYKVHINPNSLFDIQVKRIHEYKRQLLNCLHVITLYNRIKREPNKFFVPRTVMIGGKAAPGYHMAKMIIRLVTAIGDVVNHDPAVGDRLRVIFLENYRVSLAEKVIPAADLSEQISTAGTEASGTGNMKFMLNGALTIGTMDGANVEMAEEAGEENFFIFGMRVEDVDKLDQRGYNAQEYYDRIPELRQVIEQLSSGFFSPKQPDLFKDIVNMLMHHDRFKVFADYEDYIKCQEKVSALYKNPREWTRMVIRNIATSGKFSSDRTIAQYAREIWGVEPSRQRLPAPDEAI
Kind of data set: Inhibition of glycogen phosphorylase b (unknown origin). Put shortly:
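Rabbit muscle GPb (5 μg/ml) was assayed at 30 °C in the glycogen-synthesis direction by measuring released inorganic phosphate. Buffer was 30 mM imidazole/HCl pH 6.8 with 60 mM KCl, 0.6 mM EDTA and 0.6 mM DTT. Glycogen 0.2% w/v and AMP 1 mM were held constant, with Glc-1-P at 2-20 mM and varied inhibitor. Enzyme and glycogen were preincubated 15 min, then Glc-1-P was added. Ki was obtained by non-linear regression of initial velocities.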

Data set [3] has as its target T3, Glycogen phosphorylase, liver form (Rattus norvegicus) (UniProt P09811).
T3 sequence (whole entry): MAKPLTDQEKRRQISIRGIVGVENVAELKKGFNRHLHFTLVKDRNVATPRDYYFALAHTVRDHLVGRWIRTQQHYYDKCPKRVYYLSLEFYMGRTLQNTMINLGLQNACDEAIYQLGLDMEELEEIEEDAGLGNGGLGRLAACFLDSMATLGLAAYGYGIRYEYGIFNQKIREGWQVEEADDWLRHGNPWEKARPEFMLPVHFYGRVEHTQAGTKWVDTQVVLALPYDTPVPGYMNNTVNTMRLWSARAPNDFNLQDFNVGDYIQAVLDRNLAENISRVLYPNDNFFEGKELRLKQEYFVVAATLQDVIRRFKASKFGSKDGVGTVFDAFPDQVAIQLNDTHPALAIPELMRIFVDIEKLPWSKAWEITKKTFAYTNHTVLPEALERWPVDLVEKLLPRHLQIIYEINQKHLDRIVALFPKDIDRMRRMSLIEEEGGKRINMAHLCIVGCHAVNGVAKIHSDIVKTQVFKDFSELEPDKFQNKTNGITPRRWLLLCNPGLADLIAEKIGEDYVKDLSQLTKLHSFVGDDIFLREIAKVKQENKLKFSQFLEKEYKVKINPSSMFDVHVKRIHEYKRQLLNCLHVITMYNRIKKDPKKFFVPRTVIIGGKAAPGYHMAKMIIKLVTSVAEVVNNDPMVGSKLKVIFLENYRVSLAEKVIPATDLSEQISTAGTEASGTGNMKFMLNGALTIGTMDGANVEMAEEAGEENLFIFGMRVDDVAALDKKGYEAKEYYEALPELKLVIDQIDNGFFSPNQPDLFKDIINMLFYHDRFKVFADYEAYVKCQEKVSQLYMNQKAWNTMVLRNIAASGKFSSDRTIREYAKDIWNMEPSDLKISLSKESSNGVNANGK
Kind of data set: Inhibition of glycogen phosphorylase a in Wistar rat hepatocytes assessed as effect on conversion of GPa to GPb forms by measuring GPa level at 25 mM after 30 mins relative to 5 mM glucose. On the set-up: scale not given: the % may be the effect or the level left. The data set is classed as cell-based. Particulars: Hepatocyte. In short, it runs like this:
(§1)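 Hepatocytes from male Wistar rats (200-300 g), isolated by collagenase perfusion, seeded at 6 x 10⁴ cells/cm² in MEM with 5% calf serum. After attachment they were cultured 24 h in serum-free MEM with 5 mM glucose, 10 nM dexamethasone and 1 nM insulin. Agents were added 1 h after the medium change and incubated 30 min. Cells were snap frozen, and GPa activity was read by coupling to glucose 6-phosphate dehydrogenase. Values are % of the 5 mM glucose control (with or without 9 mM 5-thioglucose); means ± SEM, n=5 preparations; paired t-test.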

The target of data set [4] is T3, Glycogen phosphorylase, liver form (Rattus norvegicus). Kind of data set: Inhibition of glycogen phosphorylase a in Wistar rat hepatocytes assessed as effect on conversion of GPa to GPb forms by measuring GPa level at 25 mM after 30 mins in presence of 9 mM 5-thioglucose relative to 5 mM glucose. The arrangement: scale not given: the % may be the effect or the level left. The data set is classed as cell-based. Particulars: Hepatocyte. Put shortly: as §1

Data set [5] has the same target. Kind of data set: Inhibition of glycogen phosphorylase a in Wistar rat hepatocytes assessed as effect on conversion of GPa to GPb forms by measuring GPa level at 2 uM after 30 mins relative to 5 mM glucose. Particulars: Hepatocyte. On the set-up: scale not given: the % may be the effect or the level left. The data set is classed as cell-based. Put shortly:
as §1

The nature of data set [6]: Permeability in human Caco2 cells. Particulars: Caco-2, read-out: permeability. The class given is ADME, cell-based.
Data set [7] concerns the target T3, Glycogen phosphorylase, liver form (Rattus norvegicus). In words: Inhibition of glycogen phosphorylase a in Wistar rat hepatocytes assessed as effect on conversion of GPa to GPb forms by measuring GPa level at 20 uM after 30 mins relative to 5 mM glucose. Particulars: Hepatocyte. The data set is classed as cell-based. On the set-up: scale not given: the % may be the effect or the level left. In short, it runs like this:
as §1

Data set [8] addresses T4, Glycogen phosphorylase, muscle form (Oryctolagus cuniculus, UniProt P00489).
T4 sequence (P00489 whole entry): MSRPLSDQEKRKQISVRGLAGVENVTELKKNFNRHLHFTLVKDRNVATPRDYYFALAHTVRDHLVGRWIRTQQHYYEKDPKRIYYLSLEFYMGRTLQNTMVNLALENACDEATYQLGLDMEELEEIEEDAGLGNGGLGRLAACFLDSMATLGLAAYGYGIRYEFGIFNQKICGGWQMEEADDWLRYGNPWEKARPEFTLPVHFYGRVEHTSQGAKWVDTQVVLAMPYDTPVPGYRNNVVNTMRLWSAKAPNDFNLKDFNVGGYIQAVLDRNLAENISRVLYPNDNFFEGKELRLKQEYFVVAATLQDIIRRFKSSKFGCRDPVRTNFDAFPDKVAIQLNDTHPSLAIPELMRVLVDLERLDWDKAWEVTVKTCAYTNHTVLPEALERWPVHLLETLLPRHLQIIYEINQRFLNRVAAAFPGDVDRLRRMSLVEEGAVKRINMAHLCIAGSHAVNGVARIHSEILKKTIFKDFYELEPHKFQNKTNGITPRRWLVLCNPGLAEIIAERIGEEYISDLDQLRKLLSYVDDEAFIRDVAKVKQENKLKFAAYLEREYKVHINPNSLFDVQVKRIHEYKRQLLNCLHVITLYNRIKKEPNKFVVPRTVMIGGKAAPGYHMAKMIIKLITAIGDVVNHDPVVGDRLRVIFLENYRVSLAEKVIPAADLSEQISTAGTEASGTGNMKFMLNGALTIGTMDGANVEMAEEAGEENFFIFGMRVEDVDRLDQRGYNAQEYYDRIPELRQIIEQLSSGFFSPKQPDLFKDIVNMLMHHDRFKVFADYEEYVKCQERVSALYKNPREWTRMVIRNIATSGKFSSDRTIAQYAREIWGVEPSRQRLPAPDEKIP
Kind of data set: Inhibition of rabbit skeletal muscle glycogen phosphorylase b assessed as inorganic phosphate release. Particulars: read-out: Ki.

Data set [9] can be described thus: Octanol water partition coefficient, logP of the compound. The data set is classed as physicochemical.
In data set [10] the target is T3, Glycogen phosphorylase, liver form (Rattus norvegicus). In words: Inhibition of glycogen phosphorylase a in Wistar rat hepatocytes assessed as effect on conversion of GPa to GPb forms by measuring GPa level at 9 mM after 30 mins relative to 5 mM glucose. The class given is cell-based. On the set-up: scale not given: the % may be the effect or the level left. Conditions: Hepatocyte. Put shortly:
as §1

The compound `O=c1c(O)c(-c2ccc(O)c(O)c2)oc2cc(O)cc(O)c12` [QUERCETIN] yielded an IC50 in [1] of 4.8 µM.

`OC[C@H]1O[C@H](O[C@H]2[C@H](O)[C@@H](O)[C@@H](O[C@H]3[C@H](O)[C@@H](O)[C@@H](O[C@H]4[C@H](O)[C@@H](O)[C@@H](O[C@H]5[C@H](O)[C@@H](O)[C@@H](O[C@H]6[C@H](O)[C@@H](O)[C@@H](O[C@H]7[C@H](O)[C@@H](O)C(O)O[C@@H]7CO)O[C@@H]6CO)O[C@@H]5CO)O[C@@H]4CO)O[C@@H]3CO)O[C@@H]2CO)[C@H](O)[C@@H](O)[C@@H]1O` (stereo partly drawn) gave an inhibition constant (Ki) in data set [2] of 1000 µM.

As for `OC[C@H]1OC(O)[C@H](O)[C@@H](O)[C@@H]1O` (stereo partly drawn), the Activity in data set [3] is 64.1%; in data set [4] it was 78.7%.

In turn, `OC[C@H]1O[C@H](O)[C@H](O)[C@@H](O)[C@@H]1O` returned a Ki in data set [1] of 4900 µM.

In data set [1], `O=C(NCCOCCOCCNC(=O)c1cc2cc(Cl)ccc2[nH]1)c1cc2cc(Cl)ccc2[nH]1` showed an IC50 of 0.006 µM.

For `O=C(CCCc1ccc2c(c1)CCCC2)N[C@@H]1O[C@H](CO)[C@@H](O)[C@H](O)[C@H]1O`, the figures for the Activity in [5] and in data set [7] were 93% and 100%, respectively. Further, the Papp in [6] is 9.51 ×10⁻⁶ cm/s. In addition, the Ki in data set [8] is 48.7 µM. In [9], this compound showed a logP of 0.208.

For the compound `O=C(COc1ccc(-c2ccccc2)cc1)N[C@@H]1O[C@H](CO)[C@@H](O)[C@H](O)[C@H]1O`, the Activity in [5] came to 84.5%; in [7], 80.3%. Moreover, the Papp in [6] amounted to 5.09 ×10⁻⁶ cm/s. Also, the Ki in data set [8] was 8.25 µM. Besides, the logP in data set [9] is -0.082.

`O=C[C@H](O)[C@@H](O)[C@H](O)[C@H](S)CO`: the Activity in data set [10] came out at 106%.

As for `O=C(/C=C/c1ccc(-c2ccccc2)cc1)N[C@@H]1O[C@H](CO)[C@@H](O)[C@H](O)[C@H]1O`, the Activity in data set [5] amounted to 89.4%; in data set [7] it was 83.3%. The Papp in [6] was found to be 8.02 ×10⁻⁶ cm/s. Moreover, the Ki in data set [8] turned out to be 5.14 µM. Further, in data set [9], the logP is 0.851.

As for `CC(C)c1ccc(/C=C/C(=O)N[C@@H]2O[C@H](CO)[C@@H](O)[C@H](O)[C@H]2O)cc1`, the Activity in data set [5] worked out at 105%; in data set [7], 106%. Besides, the Papp in data set [6] came to 9.85 ×10⁻⁶ cm/s. In addition, in [8], the Ki was found to be 4.98 µM. The logP in data set [9] is 0.296.

The compound `O=C(O)C1=C(C(=O)O)NC=CC1` had a Ki in [2] of 0.0016 µM.
